From ChEMBL document CHEMBL1125319, “Synthesis and hypoglycemic activity of substituted 8-(1-piperazinyl)imidazo[1,2-a]pyrazines” (J Med Chem, 1992)
Activity calls are given as the source filed them. No cut-off for these calls is given here.

Columns and labels:
Mus musculus [1] = assay: Ability to lower blood glucose in insulin-resistant hyperglycemic ob/ob mice after 30 mg/kg p.o. administration.; format: functional; conditions: route oral
[2] = Hypoglycemic potency relative to MTP-1403; format: functional
Outline: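 ob/ob insulin-resistant hyperglycemic mice on lab chow with free water. Graded oral doses given to groups of 5 mice; glucose load 2 g/kg sc 30 min after dosing, orbital sinus bleed 30 min after the load. Blood glucose compared with a reference standard by parallel-line bioassay, giving potency relative to the standard.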

[3] = target: T1, Alpha-1A adrenergic receptor (Bos taurus) (UniProt P18130); assay: Inhibition of binding of [3H]prazosin to Alpha-1 adrenergic receptor in calf cerebral cortex homogenates at 10000 nM; format: tissue-based
T1 sequence (whole entry): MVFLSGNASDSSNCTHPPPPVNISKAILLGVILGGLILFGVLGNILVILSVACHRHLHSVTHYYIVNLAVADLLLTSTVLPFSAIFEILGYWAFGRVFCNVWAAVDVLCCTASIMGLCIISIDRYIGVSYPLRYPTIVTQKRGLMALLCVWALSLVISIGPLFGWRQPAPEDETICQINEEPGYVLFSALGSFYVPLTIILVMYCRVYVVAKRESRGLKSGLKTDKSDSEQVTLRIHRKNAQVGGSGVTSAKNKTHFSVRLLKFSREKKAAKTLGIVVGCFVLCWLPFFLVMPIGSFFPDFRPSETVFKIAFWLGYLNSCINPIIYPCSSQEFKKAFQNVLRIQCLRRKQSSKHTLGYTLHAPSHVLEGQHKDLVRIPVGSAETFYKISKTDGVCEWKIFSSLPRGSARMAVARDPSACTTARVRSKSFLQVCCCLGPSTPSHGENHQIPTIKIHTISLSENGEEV

[4] = target: T2, Beta-1 adrenergic receptor (Cavia porcellus, UniProt B0FL73)
T2 sequence (B0FL73 whole entry): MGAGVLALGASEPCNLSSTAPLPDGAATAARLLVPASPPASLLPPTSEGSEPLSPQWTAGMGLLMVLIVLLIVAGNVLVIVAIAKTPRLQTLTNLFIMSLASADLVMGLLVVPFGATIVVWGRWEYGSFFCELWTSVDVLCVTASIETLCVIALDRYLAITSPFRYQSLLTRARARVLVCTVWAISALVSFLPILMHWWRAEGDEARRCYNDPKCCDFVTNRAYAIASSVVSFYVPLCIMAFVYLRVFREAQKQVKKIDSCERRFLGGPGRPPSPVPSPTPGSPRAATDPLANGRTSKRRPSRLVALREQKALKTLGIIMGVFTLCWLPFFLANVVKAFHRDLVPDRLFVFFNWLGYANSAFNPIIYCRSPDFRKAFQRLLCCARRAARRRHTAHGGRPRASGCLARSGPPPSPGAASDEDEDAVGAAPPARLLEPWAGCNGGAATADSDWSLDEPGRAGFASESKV

[5] = target: T3, Alpha-2A adrenergic receptor (Bos taurus, UniProt Q28838); assay: Binding affinity at Alpha-2 adrenergic receptor in calf cerebral cortex homogenates by [3H]clonidine displacement.; format: tissue-based
T3 sequence (Q28838 whole entry): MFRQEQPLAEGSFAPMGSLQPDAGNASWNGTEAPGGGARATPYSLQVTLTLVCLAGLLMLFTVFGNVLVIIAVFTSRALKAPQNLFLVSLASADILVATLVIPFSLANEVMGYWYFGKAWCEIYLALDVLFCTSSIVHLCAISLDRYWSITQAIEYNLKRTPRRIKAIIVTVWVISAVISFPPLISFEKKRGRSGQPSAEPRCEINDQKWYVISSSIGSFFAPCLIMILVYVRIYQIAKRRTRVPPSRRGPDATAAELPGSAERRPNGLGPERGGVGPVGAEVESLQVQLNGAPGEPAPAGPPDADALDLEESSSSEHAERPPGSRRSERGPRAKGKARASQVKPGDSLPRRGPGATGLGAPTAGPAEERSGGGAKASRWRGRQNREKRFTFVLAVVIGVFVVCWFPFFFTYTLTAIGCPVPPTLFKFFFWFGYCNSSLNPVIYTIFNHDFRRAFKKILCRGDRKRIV

[6] = target: Beta-2 adrenergic receptor (Cavia porcellus, UniProt Q8K4Z4)
Beta-2 adrenergic receptor, sequence (Q8K4Z4 whole entry): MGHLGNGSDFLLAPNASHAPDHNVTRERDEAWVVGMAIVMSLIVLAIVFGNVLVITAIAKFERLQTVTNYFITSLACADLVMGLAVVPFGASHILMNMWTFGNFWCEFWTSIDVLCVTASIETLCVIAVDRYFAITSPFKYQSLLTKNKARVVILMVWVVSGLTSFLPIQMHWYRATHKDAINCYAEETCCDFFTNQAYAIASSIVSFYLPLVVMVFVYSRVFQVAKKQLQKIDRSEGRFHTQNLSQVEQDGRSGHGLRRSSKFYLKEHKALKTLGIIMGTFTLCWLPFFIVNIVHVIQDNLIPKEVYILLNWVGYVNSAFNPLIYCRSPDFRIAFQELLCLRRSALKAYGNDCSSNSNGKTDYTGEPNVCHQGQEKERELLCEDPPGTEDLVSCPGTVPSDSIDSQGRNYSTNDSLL

[7] = Binding affinity against Alpha-1 adrenergic receptor of calf cerebral cortex homogenates using [3H]prazosin; format: tissue-based, Bos taurus
[8] = target: T4, Alpha-1A adrenergic receptor (Bos taurus, UniProt P18130); assay: Binding affinity against alpha-1 adrenergic receptor was determined in calf cerebral cortex homogenates using [3H]prazosin as radioligand; format: tissue-based
T4 sequence (P18130 whole entry): T1 sequence (whole entry)

Mus musculus [9] = assay: Compound was evaluated for its ability to lower blood glucose in insulin-resistant hyperglycemic ob/ob mice after peroral administration of 30 mg/kg single dose; NA= not active; format: functional, organism-based; design: dose 30 mg/kg; conditions: at 30 mg/kg
[10] = target: T2, Beta-1 adrenergic receptor; assay: Binding affinity against Beta-1 adrenergic receptor was measured using [125I]CYP as radioligand; NB= not bound

Row | Structure (SMILES) | Blood glucose, percent of control (Mus musculus [1]) [%] | Relative potency [2] | inhibition [3] [%] | Ki [4] [nM] | Ki [5] [nM] | Ki [6] [nM] | Ki [7] [nM] | Ki [8] [nM] | Control (Mus musculus [9]) | Ki [10]
1 | Cl.FCCc1cnc2c(N3CCNCC3)nccn12 | 56 | 8 | – | – | – | – | – | – | – | –
2 | CN1CCN(c2nccn3c(Br)cnc23)CC1 | 98 | – | 4 | 6300 | 1350 | – | – | – | – | –
3 | C1=CN2CCN=C2C(N2CCNCC2)=N1.O=C(O)C/C=C\CC(=O)O | 71 | – | 15 | – | 870 | – | – | – | – | –
4 | Cc1cn2ccnc2c(N2CCNCC2)n1.Cl | 61 | – | – | 220 | 190 | 280 | 500 | – | – | –
5 | Cl.Cl.Clc1cn2ccnc2c(N2CCNCC2)n1 | 36 | > 5 | – | – | – | – | – | 250 | – | –
6 | c1cn2ccnc2c(N2CCNCC2)n1 | – | 76 | – | 400 | – | 1700 | 3100 | – | – | –
7 | Cc1cnc(N2CCNCC2)c2nccn12.Cl | 52 | 17 | – | 360 | 140 | 820 | 2600 | – | – | –
8 | Cc1cnc(N2CCN(C)CC2)c2nccn12 | 51 | 6 | 45 | 2800 | 81 | – | – | – | – | –
9 | CC1CN=C2C(N3CCNCC3)=NC=CN21.O=C(O)C/C=C\CC(=O)O (stereo not given) | 88 | – | 12 | – | 1600 | – | – | – | – | –
10 | Cc1cn2c(C)cnc2c(N2CCNCC2)n1.Cl | 47 | 6 | – | 150 | 620 | 250 | 300 | – | – | –
11 | Cc1cnc2c(N3CCNCC3)nccn12.Cl | 32 | 11 | – | 2400 | 240 | 2300 | 1800 | – | – | –
12 | Cc1cn2ccnc(N3CCNCC3)c2n1.Cl | 28 | 32 | – | 310 | 51 | – | – | – | – | –
13 | CCc1cnc2c(N3CCNCC3)nccn12.Cl | 54 | 4 | 30 | 5000 | 530 | 3240 | – | – | – | –
14 | CC(C)c1cnc2c(N3CCNCC3)nccn12.Cl | 60 | 3 | – | 2990 | 370 | 2010 | 5430 | – | – | –
15 | CN1CCN(c2ncc(Br)n3ccnc23)CC1 | 100 | – | 22 | 500 | 270 | – | – | – | – | –
16 | Brc1cnc(N2CCNCC2)c2nccn12 | 87 | – | – | 170 | 182 | 520 | 1490 | – | – | –
17 | Brc1cnc(N2CCNCC2)c2ncc(Br)n12 | – | – | – | 630 | 11900 | – | – | – | inactive | –
18 | CN1CCN(c2nccn3ccnc23)CC1 | 62 | 19 | – | – | 1020 | – | – | – | – | Not Active
19 | CCCc1cnc2c(N3CCNCC3)nccn12.Cl | 59 | 4 | – | 7790 | 480 | 1390 | 2650 | – | – | –
20 | Cc1cnc(N2CCNCC2)c2ncc(C)n12.Cl | 72 | – | – | 400 | 340 | – | – | – | – | –
21 | Cl.Clc1cnc2c(N3CCNCC3)nccn12 | 66 | – | – | – | – | – | 2780 | – | – | –
